Measurements: ChEMBL document CHEMBL5058577, “EUbOPEN Chemogenomics Library 2 (Multiplex)” (2022)

Tested on: Fibroblast
Assay: Multiplex assay against human fibroblast
Format: toxicity, cell-based
Outline: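 Cells stained live at seeding with Hoechst33342, BioTracker Green Microtubule Cytoskeleton Dye, MitoTracker Red and Annexin V Alexa Fluor 680 were imaged on a CQ1 microscope at 37°C and 5% CO2 after compound addition. Their classification by CellPathfinder machine-learning gating ran from Hoechst high-intensity objects versus normal cells, to healthy, pyknosed or fragmented nuclei among normal cells, to mitotic or apoptotic among pyknosed cells. Tubulin, mitochondrial-mass and membrane-permeability phenotypes are per cents of healthy-nucleus cells.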

[1] = 12 h, 1 µM, compound concentration 1 uM, replicate 1
[2] = 12 h, 1 µM, compound concentration 1 uM, replicate 2
[3] = 12 h, 10 µM, compound concentration 10 uM, replicate 1
[4] = 12 h, 10 µM, compound concentration 10 uM, replicate 2
[5] = 24 h, 1 µM, compound concentration 1 uM, replicate 1
[6] = 24 h, 1 µM, compound concentration 1 uM, replicate 2
[7] = 24 h, 10 µM, compound concentration 10 uM, replicate 1
[8] = 24 h, 10 µM, compound concentration 10 uM, replicate 2
[9] = 48 h, 1 µM, compound concentration 1 uM, replicate 1
[10] = 48 h, 1 µM, compound concentration 1 uM, replicate 2
[11] = 48 h, 10 µM, compound concentration 10 uM, replicate 1
[12] = 48 h, 10 µM, compound concentration 10 uM, replicate 2

## Nc1nc(-c2ccco2)c2cnn(Cc3ccccc3F)c2n1
[1]
  Population Apoptotic (%): 50%
  Population Fragmented Nuclei (%): 10%
  Population Healthy Nuclei (%): 78%
  Population Hoechst High Intensity Objects (%): 0%
  Population Membrane Permeable-Phenotype (%): 1%
  Population Mitochondria Different-Phenotype (%): 2%
  Population Mitotic Cells (%): 50%
  Population Normal (%): 99%
  Population Pyknosed Nuclei (%): 11%
  Population Tubulin-Different-Phenotype (%): 26%
  Total Cell Count: 189
[2]
  Population Apoptotic (%): 45%
  Population Fragmented Nuclei (%): 31%
  Population Healthy Nuclei (%): 50%
  Population Hoechst High Intensity Objects (%): 6%
  Population Membrane Permeable-Phenotype (%): 2%
  Population Mitochondria Different-Phenotype (%): 5%
  Population Mitotic Cells (%): 54%
  Population Normal (%): 93%
  Population Pyknosed Nuclei (%): 17%
  Population Tubulin-Different-Phenotype (%): 42%
  Total Cell Count: 144
[3]
  Population Apoptotic (%): 54%
  Population Fragmented Nuclei (%): 16%
  Population Healthy Nuclei (%): 61%
  Population Hoechst High Intensity Objects (%): 8%
  Population Membrane Permeable-Phenotype (%): 0%
  Population Mitochondria Different-Phenotype (%): 7%
  Population Mitotic Cells (%): 45%
  Population Normal (%): 91%
  Population Pyknosed Nuclei (%): 21%
  Population Tubulin-Different-Phenotype (%): 38%
  Total Cell Count: 123
[4]
  Population Apoptotic (%): 47%
  Population Fragmented Nuclei (%): 39%
  Population Healthy Nuclei (%): 44%
  Population Hoechst High Intensity Objects (%): 10%
  Population Membrane Permeable-Phenotype (%): 5%
  Population Mitochondria Different-Phenotype (%): 13%
  Population Mitotic Cells (%): 52%
  Population Normal (%): 89%
  Population Pyknosed Nuclei (%): 16%
  Population Tubulin-Different-Phenotype (%): 51%
  Total Cell Count: 147
[5]
  Population Apoptotic (%): 50%
  Population Fragmented Nuclei (%): 9%
  Population Healthy Nuclei (%): 82%
  Population Hoechst High Intensity Objects (%): 0%
  Population Membrane Permeable-Phenotype (%): 0%
  Population Mitochondria Different-Phenotype (%): 2%
  Population Mitotic Cells (%): 50%
  Population Normal (%): 100%
  Population Pyknosed Nuclei (%): 7%
  Population Tubulin-Different-Phenotype (%): 24%
  Total Cell Count: 180
[6]
  Population Apoptotic (%): 56%
  Population Fragmented Nuclei (%): 29%
  Population Healthy Nuclei (%): 53%
  Population Hoechst High Intensity Objects (%): 6%
  Population Membrane Permeable-Phenotype (%): 4%
  Population Mitochondria Different-Phenotype (%): 5%
  Population Mitotic Cells (%): 43%
  Population Normal (%): 93%
  Population Pyknosed Nuclei (%): 17%
  Population Tubulin-Different-Phenotype (%): 37%
  Total Cell Count: 139
[7]
  Population Apoptotic (%): 70%
  Population Fragmented Nuclei (%): 19%
  Population Healthy Nuclei (%): 66%
  Population Hoechst High Intensity Objects (%): 6%
  Population Membrane Permeable-Phenotype (%): 1%
  Population Mitochondria Different-Phenotype (%): 8%
  Population Mitotic Cells (%): 29%
  Population Normal (%): 93%
  Population Pyknosed Nuclei (%): 14%
  Population Tubulin-Different-Phenotype (%): 39%
  Total Cell Count: 127
[8]
  Population Apoptotic (%): 43%
  Population Fragmented Nuclei (%): 43%
  Population Healthy Nuclei (%): 44%
  Population Hoechst High Intensity Objects (%): 8%
  Population Membrane Permeable-Phenotype (%): 15%
  Population Mitochondria Different-Phenotype (%): 5%
  Population Mitotic Cells (%): 56%
  Population Normal (%): 91%
  Population Pyknosed Nuclei (%): 11%
  Population Tubulin-Different-Phenotype (%): 46%
  Total Cell Count: 147
[9]
  Population Apoptotic (%): 45%
  Population Fragmented Nuclei (%): 16%
  Population Healthy Nuclei (%): 77%
  Population Hoechst High Intensity Objects (%): 3%
  Population Membrane Permeable-Phenotype (%): 2%
  Population Mitochondria Different-Phenotype (%): 1%
  Population Mitotic Cells (%): 54%
  Population Normal (%): 96%
  Population Pyknosed Nuclei (%): 6%
  Population Tubulin-Different-Phenotype (%): 26%
  Total Cell Count: 182
[10]
  Population Apoptotic (%): 57%
  Population Fragmented Nuclei (%): 41%
  Population Healthy Nuclei (%): 48%
  Population Hoechst High Intensity Objects (%): 6%
  Population Membrane Permeable-Phenotype (%): 4%
  Population Mitochondria Different-Phenotype (%): 9%
  Population Mitotic Cells (%): 42%
  Population Normal (%): 93%
  Population Pyknosed Nuclei (%): 10%
  Population Tubulin-Different-Phenotype (%): 37%
  Total Cell Count: 147
[11]
  Population Apoptotic (%): 80%
  Population Fragmented Nuclei (%): 25%
  Population Healthy Nuclei (%): 65%
  Population Hoechst High Intensity Objects (%): 9%
  Population Membrane Permeable-Phenotype (%): 0%
  Population Mitochondria Different-Phenotype (%): 10%
  Population Mitotic Cells (%): 20%
  Population Normal (%): 90%
  Population Pyknosed Nuclei (%): 9%
  Population Tubulin-Different-Phenotype (%): 27%
  Total Cell Count: 115
[12]
  Population Apoptotic (%): 50%
  Population Fragmented Nuclei (%): 50%
  Population Healthy Nuclei (%): 38%
  Population Hoechst High Intensity Objects (%): 5%
  Population Membrane Permeable-Phenotype (%): 16%
  Population Mitotic Cells (%): 50%
  Population Normal (%): 94%
  Population Pyknosed Nuclei (%): 10%
  Population Tubulin-Different-Phenotype (%): 51%
  Total Cell Count: 155

## Nc1nc(CC(=O)Nc2ccc(CCNC[C@H](O)c3ccccc3)cc2)cs1 [MIRABEGRON]
[1]
  Population Apoptotic (%): 53%
  Population Fragmented Nuclei (%): 19%
  Population Healthy Nuclei (%): 62%
  Population Hoechst High Intensity Objects (%): 5%
  Population Membrane Permeable-Phenotype (%): 0%
  Population Mitochondria Different-Phenotype (%): 6%
  Population Mitotic Cells (%): 46%
  Population Normal (%): 94%
  Population Pyknosed Nuclei (%): 18%
  Population Tubulin-Different-Phenotype (%): 25%
  Total Cell Count: 164
[2]
  Population Apoptotic (%): 31%
  Population Fragmented Nuclei (%): 27%
  Population Healthy Nuclei (%): 52%
  Population Hoechst High Intensity Objects (%): 4%
  Population Membrane Permeable-Phenotype (%): 9%
  Population Mitochondria Different-Phenotype (%): 12%
  Population Mitotic Cells (%): 68%
  Population Normal (%): 95%
  Population Pyknosed Nuclei (%): 19%
  Population Tubulin-Different-Phenotype (%): 46%
  Total Cell Count: 189
[3]
  Population Apoptotic (%): 46%
  Population Fragmented Nuclei (%): 15%
  Population Healthy Nuclei (%): 75%
  Population Hoechst High Intensity Objects (%): 3%
  Population Membrane Permeable-Phenotype (%): 0%
  Population Mitochondria Different-Phenotype (%): 4%
  Population Mitotic Cells (%): 53%
  Population Normal (%): 96%
  Population Pyknosed Nuclei (%): 9%
  Population Tubulin-Different-Phenotype (%): 19%
  Total Cell Count: 171
[4]
  Population Apoptotic (%): 30%
  Population Fragmented Nuclei (%): 31%
  Population Healthy Nuclei (%): 41%
  Population Hoechst High Intensity Objects (%): 5%
  Population Membrane Permeable-Phenotype (%): 1%
  Population Mitochondria Different-Phenotype (%): 3%
  Population Mitotic Cells (%): 69%
  Population Normal (%): 94%
  Population Pyknosed Nuclei (%): 27%
  Population Tubulin-Different-Phenotype (%): 45%
  Total Cell Count: 137
[5]
  Population Apoptotic (%): 59%
  Population Fragmented Nuclei (%): 17%
  Population Healthy Nuclei (%): 64%
  Population Hoechst High Intensity Objects (%): 5%
  Population Membrane Permeable-Phenotype (%): 1%
  Population Mitochondria Different-Phenotype (%): 4%
  Population Mitotic Cells (%): 40%
  Population Normal (%): 94%
  Population Pyknosed Nuclei (%): 18%
  Population Tubulin-Different-Phenotype (%): 28%
  Total Cell Count: 156
[6]
  Population Apoptotic (%): 58%
  Population Fragmented Nuclei (%): 27%
  Population Healthy Nuclei (%): 57%
  Population Membrane Permeable-Phenotype (%): 9%
  Population Mitochondria Different-Phenotype (%): 7%
  Population Mitotic Cells (%): 41%
  Population Pyknosed Nuclei (%): 14%
  Population Tubulin-Different-Phenotype (%): 45%
  Total Cell Count: 179
[7]
  Population Apoptotic (%): 53%
  Population Fragmented Nuclei (%): 15%
  Population Healthy Nuclei (%): 75%
  Population Hoechst High Intensity Objects (%): 2%
  Population Membrane Permeable-Phenotype (%): 0%
  Population Mitochondria Different-Phenotype (%): 4%
  Population Mitotic Cells (%): 46%
  Population Normal (%): 97%
  Population Pyknosed Nuclei (%): 8%
  Population Tubulin-Different-Phenotype (%): 24%
  Total Cell Count: 181
[8]
  Population Apoptotic (%): 55%
  Population Fragmented Nuclei (%): 29%
  Population Healthy Nuclei (%): 48%
  Population Hoechst High Intensity Objects (%): 4%
  Population Membrane Permeable-Phenotype (%): 4%
  Population Mitochondria Different-Phenotype (%): 6%
  Population Mitotic Cells (%): 44%
  Population Normal (%): 95%
  Population Pyknosed Nuclei (%): 21%
  Population Tubulin-Different-Phenotype (%): 44%
  Total Cell Count: 131
[9]
  Population Apoptotic (%): 76%
  Population Fragmented Nuclei (%): 23%
  Population Healthy Nuclei (%): 60%
  Population Hoechst High Intensity Objects (%): 7%
  Population Membrane Permeable-Phenotype (%): 2%
  Population Mitochondria Different-Phenotype (%): 6%
  Population Mitotic Cells (%): 23%
  Population Normal (%): 92%
  Population Pyknosed Nuclei (%): 15%
  Population Tubulin-Different-Phenotype (%): 28%
  Total Cell Count: 176
[10]
  Population Apoptotic (%): 50%
  Population Fragmented Nuclei (%): 40%
  Population Healthy Nuclei (%): 52%
  Population Hoechst High Intensity Objects (%): 2%
  Population Membrane Permeable-Phenotype (%): 4%
  Population Mitochondria Different-Phenotype (%): 10%
  Population Mitotic Cells (%): 50%
  Population Normal (%): 97%
  Population Pyknosed Nuclei (%): 7%
  Population Tubulin-Different-Phenotype (%): 32%
  Total Cell Count: 195
[11]
  Population Apoptotic (%): 64%
  Population Fragmented Nuclei (%): 18%
  Population Healthy Nuclei (%): 74%
  Population Hoechst High Intensity Objects (%): 4%
  Population Membrane Permeable-Phenotype (%): 0%
  Population Mitochondria Different-Phenotype (%): 4%
  Population Mitotic Cells (%): 35%
  Population Normal (%): 95%
  Population Pyknosed Nuclei (%): 7%
  Population Tubulin-Different-Phenotype (%): 21%
  Total Cell Count: 194
[12]
  Population Apoptotic (%): 75%
  Population Fragmented Nuclei (%): 39%
  Population Healthy Nuclei (%): 48%
  Population Hoechst High Intensity Objects (%): 3%
  Population Membrane Permeable-Phenotype (%): 6%
  Population Mitochondria Different-Phenotype (%): 6%
  Population Mitotic Cells (%): 25%
  Population Normal (%): 96%
  Population Pyknosed Nuclei (%): 12%
  Population Tubulin-Different-Phenotype (%): 51%
  Total Cell Count: 132
